Starred links: 1 amine or outer side, 2 acyl side, 3 side chain; linkers in the order of their positions; H or OH if unused. Positions of bridges follow the written chain, without caps; N, C: chain ends. Non-standard residues stand in square brackets, D forms with d. Residues, ends and D or L forms follow the SMILES beside them. βAsp = O=C(O)[C@H](CC(=O)[*:2])N[*:1]; Asu = N[C@@H](CCCCCC(=O)O)C(=O)O; Pen = CC(C)(S)[C@H](N)C(=O)O; hCys = N[C@@H](CCS)C(=O)O; X2 = O=C(CCC[*:2])[*:1]; X1 = O=C(CC[*:2])[*:1]; CO = O=C([*:1])[*:2]
Tests used:
[1] = target: T1, Atrial natriuretic peptide receptor 3 (Mus musculus, UniProt P70180); experiment: Binding affinity was determined based on the displacement of [125]r-ANF (99-126) from binding sites on mouse fibroblasts (NIH 3T3) cells (Atrionatriuretic peptide receptor C).
T1 sequence (P70180 whole entry): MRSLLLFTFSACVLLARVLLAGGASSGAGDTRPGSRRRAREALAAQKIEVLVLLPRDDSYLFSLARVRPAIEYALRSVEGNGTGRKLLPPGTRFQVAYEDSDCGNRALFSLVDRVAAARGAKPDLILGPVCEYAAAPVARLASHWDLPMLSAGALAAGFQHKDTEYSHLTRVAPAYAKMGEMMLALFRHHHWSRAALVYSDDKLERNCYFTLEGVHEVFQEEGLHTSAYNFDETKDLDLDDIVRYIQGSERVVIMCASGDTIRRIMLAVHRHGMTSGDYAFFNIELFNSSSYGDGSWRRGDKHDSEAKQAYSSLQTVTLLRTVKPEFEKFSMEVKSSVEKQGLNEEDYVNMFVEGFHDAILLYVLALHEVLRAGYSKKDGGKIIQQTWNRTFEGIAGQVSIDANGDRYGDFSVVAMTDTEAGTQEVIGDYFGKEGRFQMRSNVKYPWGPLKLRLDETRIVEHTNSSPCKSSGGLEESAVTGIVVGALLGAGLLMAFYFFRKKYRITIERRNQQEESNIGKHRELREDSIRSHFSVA

[2] = organism: Oryctolagus cuniculus; experiment: Compound was tested for the inhibition of the stimulated contractions of the superfused rabbit thoracic aortic rings.; assay type: functional, Aorta
Procedure, shortened: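 Rabbit thoracic aorta rings (4 mm) were held isometrically at 10-g resting tension, superfused and precontracted with phenylephrine. Test peptide was added to the superfusate above the tissue in successively higher doses after each recovery. Doses were based on peptide content. EC50 came from the dose-response curve, mean of three determinations ± SEM.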

[3] = target: T2, Atrial natriuretic peptide receptor 2 (Bos taurus, UniProt P46197); experiment: Binding affinity was determined based on the displacement of [125]r-ANF (99-126) from binding sites on bovine adrenal zona glomerulosa cell membranes (Atrionatriuretic peptide receptor B)
T2 sequence (P46197 whole entry): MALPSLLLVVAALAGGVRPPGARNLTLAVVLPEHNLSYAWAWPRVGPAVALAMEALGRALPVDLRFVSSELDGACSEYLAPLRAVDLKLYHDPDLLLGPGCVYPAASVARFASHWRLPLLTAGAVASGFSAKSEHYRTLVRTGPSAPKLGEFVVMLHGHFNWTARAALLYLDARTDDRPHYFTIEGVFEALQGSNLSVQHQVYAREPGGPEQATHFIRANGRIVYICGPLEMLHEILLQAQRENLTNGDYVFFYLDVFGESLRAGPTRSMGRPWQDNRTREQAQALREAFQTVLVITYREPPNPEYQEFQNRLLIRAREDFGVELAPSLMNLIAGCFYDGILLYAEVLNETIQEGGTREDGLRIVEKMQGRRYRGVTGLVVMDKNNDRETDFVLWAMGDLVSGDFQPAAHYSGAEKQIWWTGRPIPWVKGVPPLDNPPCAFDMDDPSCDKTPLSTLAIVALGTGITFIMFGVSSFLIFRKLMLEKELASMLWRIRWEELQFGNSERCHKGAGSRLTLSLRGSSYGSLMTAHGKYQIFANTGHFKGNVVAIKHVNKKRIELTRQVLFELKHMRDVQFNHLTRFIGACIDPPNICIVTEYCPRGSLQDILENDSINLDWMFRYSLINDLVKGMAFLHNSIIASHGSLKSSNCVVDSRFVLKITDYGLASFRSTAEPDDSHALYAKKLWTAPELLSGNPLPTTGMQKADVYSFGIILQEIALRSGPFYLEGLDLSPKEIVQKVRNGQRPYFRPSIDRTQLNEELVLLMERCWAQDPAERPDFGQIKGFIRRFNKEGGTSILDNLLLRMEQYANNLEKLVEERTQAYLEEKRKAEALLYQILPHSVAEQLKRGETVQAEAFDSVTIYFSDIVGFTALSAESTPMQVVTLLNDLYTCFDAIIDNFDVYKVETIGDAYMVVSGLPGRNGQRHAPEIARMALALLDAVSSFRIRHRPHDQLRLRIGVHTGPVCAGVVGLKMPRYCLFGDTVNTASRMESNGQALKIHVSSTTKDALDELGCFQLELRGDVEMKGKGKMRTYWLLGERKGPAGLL

[4] = organism: Rattus norvegicus; experiment: Compound was tested for the K+ excretion for treated over control animals; assay type: functional
Procedure, shortened: (§1)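 Male Sprague-Dawley rats (300-325 g) under halothane/lidocaine had femoral artery, femoral vein and bladder cannulated. After at least 1 h of recovery in restraint, they received Ringer's (1.2 mL/h), with 10-min urine collections over a 30-min control period. Infusion of 0.5 μg/kg per min for 30 min and a 30-min Ringer's recovery followed. Na+, K+ and Cl- were measured with an electrolyte analyzer, reported as treated minus control μmol/sample. Volume ratio is treated/control over three consecutive 10-min samples, six animals.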

[5] = organism: Rattus norvegicus; experiment: Compound was tested for the Na+ excretion for treated over control animals; assay type: functional; procedure, shortened: as §1
[6] = organism: Rattus norvegicus; experiment: Compound was tested for antihypertensive activity in DOCA nephrectomized rats.; assay type: functional
Procedure, shortened: (§2)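 Rats were anesthetized with halothane after skin infiltration with 2% lidocaine, and the femoral artery and vein were cannulated. After recovery, arterial pressure was recorded. A saline control period was followed by i.v. infusion in 30-min steps at 0.1, 0.2, 0.5 and 1.0 μg/kg per min (70 μL/kg per min). Hydralazine (100 μg/kg per min) was given for standardization. ED50 is in nmol/kg per min, from six animals.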

[7] = organism: Rattus norvegicus; experiment: Compound was tested for antihypertensive activity in 5/6 nephrectomized rats.; assay type: functional; procedure, shortened: as §2

Compound | IC50 [1] [nM] | EC50 [2] [M 50ul-1] | IC50 [3] [nM] | Electrolyte excretion [4] [uM sample-1] | Electrolyte excretion [5] [uM sample-1] | ED50 [6] [nM/min/kg] | ED50 [7] [nM/min/kg]
CC[C@H](C)[C@@H]1NC(=O)[C@H](CCCN=C(N)N)NC(=O)[C@H](CC(=O)O)NC(=O)[C@H]([C@@H](C)CC)NC(=O)[C@H](CCCN=C(N)N)NC(=O)CNC(=O)CNC(=O)[C@H](Cc2ccccc2)NC(=O)CCC=CC[C@@H](C(=O)N[C@@H](CC(N)=O)C(=O)N[C@@H](CO)C(=O)N[C@@H](Cc2ccccc2)C(=O)N[C@@H](CCCN=C(N)N)C(=O)N[C@@H](Cc2ccc(O)cc2)C(=O)O)NC(=O)CNC(=O)[C@H](CC(C)C)NC(=O)CNC(=O)[C@H](CO)NC(=O)[C@H](CCC(N)=O)NC(=O)[C@H](C)NC(=O)CNC1=O | 0.63 | 5.5e-10 | 51 |  |  |  | 
CC[C@H](C)[C@@H]1NC(=O)[C@H](CCCN=C(N)N)NC(=O)[C@H](CC(=O)O)NC(=O)[C@H]([C@@H](C)CC)NC(=O)[C@H](CCCN=C(N)N)NC(=O)CNC(=O)CNC(=O)[C@H](Cc2ccccc2)NC(=O)CCCSC[C@@H](C(=O)N[C@@H](CC(N)=O)C(=O)N[C@@H](CO)C(=O)N[C@@H](Cc2ccccc2)C(=O)N[C@@H](CCCN=C(N)N)C(=O)N[C@@H](Cc2ccc(O)cc2)C(=O)O)NC(=O)CNC(=O)[C@H](CC(C)C)NC(=O)CNC(=O)[C@H](CO)NC(=O)[C@H](CCC(N)=O)NC(=O)[C@H](C)NC(=O)CNC1=O (FGGRIDRIGAQSGLGCNSFRY-OH; linker N-16 via X2) | 0.56 | 2.6e-10 | 6.17 |  |  |  | 
CC[C@H](C)[C@@H]1NC(=O)[C@H](CCCN=C(N)N)NC(=O)[C@H](CC(=O)O)NC(=O)[C@H]([C@@H](C)CC)NC(=O)[C@H](CCCN=C(N)N)NC(=O)CNC(=O)CNC(=O)[C@H](Cc2ccccc2)NC(=O)CCCCC[C@@H](C(=O)N[C@@H](CC(N)=O)C(=O)N[C@@H](CO)C(=O)N[C@@H](Cc2ccccc2)C(=O)N[C@@H](CCCN=C(N)N)C(=O)N[C@@H](Cc2ccc(O)cc2)C(=O)O)NC(=O)CNC(=O)[C@H](CC(C)C)NC(=O)CNC(=O)[C@H](CO)NC(=O)[C@H](CCC(N)=O)NC(=O)[C@H](C)NC(=O)CNC1=O (FGGRIDRIGAQSGLG[Asu]NSFRY-OH; lactam N-16) | 0.78 | 4.8e-10 | 28.8 |  |  |  | 
CC[C@H](C)[C@@H]1NC(=O)[C@H](CCCN=C(N)N)NC(=O)[C@H](CC(=O)O)NC(=O)[C@H]([C@@H](C)CC)NC(=O)[C@H](CCCN=C(N)N)NC(=O)CNC(=O)CNC(=O)[C@H](Cc2ccccc2)NC(=O)CCCSC(C)(C)[C@@H](C(=O)N[C@@H](CC(N)=O)C(=O)N[C@@H](CO)C(=O)N[C@@H](Cc2ccccc2)C(=O)N[C@@H](CCCN=C(N)N)C(=O)N[C@@H](Cc2ccc(O)cc2)C(=O)O)NC(=O)CNC(=O)[C@H](CC(C)C)NC(=O)CNC(=O)[C@H](CO)NC(=O)[C@H](CCC(N)=O)NC(=O)[C@H](C)NC(=O)CNC1=O (FGGRIDRIGAQSGLG[Pen]NSFRY-OH; linker N-16 via X2) | 0.35 | 6.8e-10 | 7.8 |  |  |  | 
CC[C@H](C)[C@@H]1NC(=O)[C@H](CCCN=C(N)N)NC(=O)[C@H](CC(=O)O)NC(=O)[C@H]([C@@H](C)CC)NC(=O)[C@H](CCCN=C(N)N)NC(=O)CNC(=O)CNC(=O)[C@H](Cc2ccccc2)NC(=O)CCSCC[C@@H](C(=O)N[C@@H](CC(N)=O)C(=O)N[C@@H](CO)C(=O)N[C@@H](Cc2ccccc2)C(=O)N[C@@H](CCCN=C(N)N)C(=O)N[C@@H](Cc2ccc(O)cc2)C(=O)O)NC(=O)CNC(=O)[C@H](CC(C)C)NC(=O)CNC(=O)[C@H](CO)NC(=O)[C@H](CCC(N)=O)NC(=O)[C@H](C)NC(=O)CNC1=O (FGGRIDRIGAQSGLG[hCys]NSFRY-OH; linker N-16 via X1) | 0.21 | 3.5e-10 | 7.8 |  |  |  | 
CC[C@H](C)[C@@H]1NC(=O)[C@H](CCCN=C(N)N)NC(=O)[C@H](CC(=O)O)NC(=O)[C@H]([C@@H](C)CC)NC(=O)[C@H](CCCN=C(N)N)NC(=O)CNC(=O)CNC(=O)[C@H](Cc2ccccc2)NC(=O)[C@@H](NC(=O)[C@H](CO)NC(=O)[C@@H](N)CO)CSSC[C@@H](C(=O)N[C@@H](CC(N)=O)C(=O)N[C@@H](CO)C(=O)N[C@@H](Cc2ccccc2)C(=O)N[C@@H](CCCN=C(N)N)C(=O)N[C@@H](Cc2ccc(O)cc2)C(=O)O)NC(=O)CNC(=O)[C@H](CC(C)C)NC(=O)CNC(=O)[C@H](CO)NC(=O)[C@H](CCC(N)=O)NC(=O)[C@H](C)NC(=O)CNC1=O (H-SSCFGGRIDRIGAQSGLGCNSFRY-OH; disulfide 3-19) [listing 1 of 2 here] | 0.35 |  | 1.37 |  |  |  | 
CC[C@H](C)[C@@H]1NC(=O)[C@H](CCCN=C(N)N)NC(=O)[C@H](CC(=O)O)NC(=O)[C@H]([C@@H](C)CC)NC(=O)[C@H](CCCN=C(N)N)NC(=O)CNC(=O)CNC(=O)[C@H](Cc2ccccc2)NC(=O)[C@@H](NC(=O)[C@H](CO)NC(=O)[C@@H](N)CO)CSSC[C@@H](C(=O)N[C@@H](CC(N)=O)C(=O)N[C@@H](CO)C(=O)N[C@@H](Cc2ccccc2)C(=O)N[C@@H](CCCN=C(N)N)C(=O)N[C@@H](Cc2ccc(O)cc2)C(=O)O)NC(=O)CNC(=O)[C@H](CC(C)C)NC(=O)CNC(=O)[C@H](CO)NC(=O)[C@H](CCC(N)=O)NC(=O)[C@H](C)NC(=O)CNC1=O (H-SSCFGGRIDRIGAQSGLGCNSFRY-OH; disulfide 3-19) [listing 2 of 2 here] |  | 8.9e-11 |  |  |  |  | 
CC[C@H](C)[C@H](NC(=O)[C@H](CCCN=C(N)N)NC(=O)[C@H](CC(=O)O)NC(=O)[C@@H](NC(=O)[C@H](CCCN=C(N)N)NC(=O)CNC(=O)CNC(=O)[C@H](Cc1ccccc1)NC(=O)N[C@@H](CC(=O)OC)C(=O)O)[C@@H](C)CC)C(=O)NCC(=O)N[C@@H](C)C(=O)N[C@@H](CCC(N)=O)C(=O)N[C@@H](CO)C(=O)NCC(=O)N[C@@H](CC(C)C)C(=O)NCC(=O)N[C@@H](CS)C(=O)N[C@@H](CC(N)=O)C(=O)N[C@@H](CO)C(=O)N[C@@H](Cc1ccccc1)C(=O)N[C@@H](CCCN=C(N)N)C(=O)N[C@@H](Cc1ccc(O)cc1)C(=O)O ({OMe-βAsp-CO}-FGGRIDRIGAQSGLGCNSFRY-OH) |  | 1.4e-10 | 8.67 | 23.5 | 38.1 | >4 | >2
